Assay results from ChEMBL document CHEMBL1136055, “3-Heteroaryl-2-pyridones: benzodiazepine site ligands with functional delectivity for alpha 2/alpha 3-subtypes of human GABA(A) receptor-ion channels” (J Med Chem, 2002).

What was measured:
[1] = biological target: T1, GABA-A receptor; alpha-1/beta-3/gamma-2 (Homo sapiens, UniProt P14867+P18507+P28472); test: Displacement of [3H]Ro-151788 from human GABA-A receptor alpha-1-beta-3-gamma-2 subunits expressed in L(tk-) cells; type: cell-based
T1 sequence (P14867 whole entry): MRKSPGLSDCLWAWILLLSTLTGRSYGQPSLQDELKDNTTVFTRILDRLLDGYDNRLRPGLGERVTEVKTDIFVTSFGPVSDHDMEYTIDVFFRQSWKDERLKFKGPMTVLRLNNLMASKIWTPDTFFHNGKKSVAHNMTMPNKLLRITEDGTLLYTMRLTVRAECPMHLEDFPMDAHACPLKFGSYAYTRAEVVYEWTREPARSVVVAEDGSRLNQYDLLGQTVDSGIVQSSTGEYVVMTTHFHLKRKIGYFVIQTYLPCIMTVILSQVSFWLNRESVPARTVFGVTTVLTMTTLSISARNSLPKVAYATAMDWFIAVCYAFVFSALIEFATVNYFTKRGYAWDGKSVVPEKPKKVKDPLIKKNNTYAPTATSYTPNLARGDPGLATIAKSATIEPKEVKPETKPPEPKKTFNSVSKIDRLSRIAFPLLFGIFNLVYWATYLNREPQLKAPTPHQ
T1 sequence (P18507 whole entry): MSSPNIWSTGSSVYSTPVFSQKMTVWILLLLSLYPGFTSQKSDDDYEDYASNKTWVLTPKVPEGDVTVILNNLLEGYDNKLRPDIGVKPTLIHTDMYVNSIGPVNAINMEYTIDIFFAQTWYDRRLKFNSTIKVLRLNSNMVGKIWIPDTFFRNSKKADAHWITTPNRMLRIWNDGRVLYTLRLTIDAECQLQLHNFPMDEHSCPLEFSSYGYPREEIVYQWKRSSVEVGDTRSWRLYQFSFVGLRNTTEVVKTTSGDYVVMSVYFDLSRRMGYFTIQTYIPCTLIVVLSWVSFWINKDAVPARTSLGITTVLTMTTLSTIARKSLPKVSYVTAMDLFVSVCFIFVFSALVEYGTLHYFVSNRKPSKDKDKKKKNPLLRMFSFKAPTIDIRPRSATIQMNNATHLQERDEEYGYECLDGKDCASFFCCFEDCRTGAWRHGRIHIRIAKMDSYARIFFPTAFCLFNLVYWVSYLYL
T1 sequence (P28472 whole entry): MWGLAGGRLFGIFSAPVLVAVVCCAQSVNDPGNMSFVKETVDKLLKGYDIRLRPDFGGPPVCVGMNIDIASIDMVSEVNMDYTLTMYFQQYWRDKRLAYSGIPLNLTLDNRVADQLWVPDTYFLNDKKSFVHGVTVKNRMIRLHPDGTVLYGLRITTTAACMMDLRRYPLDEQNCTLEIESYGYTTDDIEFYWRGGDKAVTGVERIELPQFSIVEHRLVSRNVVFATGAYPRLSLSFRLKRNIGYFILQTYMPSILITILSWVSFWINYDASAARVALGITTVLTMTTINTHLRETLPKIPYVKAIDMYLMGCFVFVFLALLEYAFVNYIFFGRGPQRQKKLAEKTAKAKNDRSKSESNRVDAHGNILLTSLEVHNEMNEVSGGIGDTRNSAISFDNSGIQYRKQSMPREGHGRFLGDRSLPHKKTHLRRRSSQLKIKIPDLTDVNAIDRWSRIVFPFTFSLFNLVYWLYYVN
In short: (§1)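 Competition binding against [3H]Ro15-1788 on cloned human α1/α2/α3/α5 β3γ2S receptors stably expressed in L(tk-) cells. Six to eight test concentrations spaced in half-log steps. Ki given as mean (SEM), n = 3-5, reported to two significant figures.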

[2] = biological target: T2, GABA-A receptor; alpha-5/beta-3/gamma-2 (Homo sapiens, UniProt P18507+P28472+P31644); test: Inhibition of [3H]Ro-151788 binding to human GABA A receptor (alpha-5-beta-3-gamma-2) stably expressed in L(tk-) cells.; type: cell-based; in short: as §1
T2 sequence (P18507 whole entry): T1 sequence (P18507 whole entry)
T2 sequence (P28472 whole entry): T1 sequence (P28472 whole entry)
T2 sequence (P31644 whole entry): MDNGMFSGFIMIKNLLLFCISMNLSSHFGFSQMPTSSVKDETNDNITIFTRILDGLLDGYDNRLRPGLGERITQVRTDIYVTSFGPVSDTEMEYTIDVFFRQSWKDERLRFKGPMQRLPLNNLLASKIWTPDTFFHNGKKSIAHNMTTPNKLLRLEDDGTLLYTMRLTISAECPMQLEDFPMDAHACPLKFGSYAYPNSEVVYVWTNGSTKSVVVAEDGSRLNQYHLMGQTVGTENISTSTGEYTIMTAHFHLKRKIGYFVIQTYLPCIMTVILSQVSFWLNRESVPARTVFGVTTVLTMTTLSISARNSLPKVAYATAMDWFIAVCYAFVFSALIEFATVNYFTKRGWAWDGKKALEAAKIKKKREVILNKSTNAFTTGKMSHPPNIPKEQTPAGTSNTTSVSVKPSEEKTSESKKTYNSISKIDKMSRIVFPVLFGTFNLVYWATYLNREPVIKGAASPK

[3] = biological target: T3, GABA-A receptor; alpha-3/beta-3/gamma-2 (Homo sapiens, UniProt P18507+P28472+P34903); test: Binding affinity by displacement of [3H]Ro-151788 from recombinant human gamma-aminobutyric-acid A receptor alpha3,beta3,gamma2 stably expressed in L cells; type: cell-based; in short: as §1
T3 sequence (P18507 whole entry): T1 sequence (P18507 whole entry)
T3 sequence (P28472 whole entry): T1 sequence (P28472 whole entry)
T3 sequence (P34903 whole entry): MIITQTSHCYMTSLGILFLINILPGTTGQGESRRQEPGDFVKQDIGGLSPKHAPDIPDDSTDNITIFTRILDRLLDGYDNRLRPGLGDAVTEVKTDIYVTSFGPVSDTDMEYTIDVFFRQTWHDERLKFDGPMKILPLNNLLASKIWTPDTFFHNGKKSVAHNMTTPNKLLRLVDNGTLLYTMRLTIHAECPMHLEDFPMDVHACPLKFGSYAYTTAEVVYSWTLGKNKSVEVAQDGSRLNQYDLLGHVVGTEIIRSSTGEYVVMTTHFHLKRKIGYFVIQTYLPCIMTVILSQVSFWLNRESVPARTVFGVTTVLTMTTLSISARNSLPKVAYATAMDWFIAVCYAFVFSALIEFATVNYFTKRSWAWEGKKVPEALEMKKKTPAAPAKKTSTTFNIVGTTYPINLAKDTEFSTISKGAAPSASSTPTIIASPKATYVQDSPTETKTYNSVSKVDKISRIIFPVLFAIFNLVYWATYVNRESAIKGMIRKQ

[4] = biological target: T4, GABA-A receptor; alpha-2/beta-3/gamma-2 (Homo sapiens, UniProt P18507+P28472+P47869); test: Displacement of [3H]Ro-151788 from human Gamma-aminobutyric acid A receptor alpha-2-beta-3-gamma-2 stably expressed in L(tk-) cells; type: cell-based; in short: as §1
T4 sequence (P18507 whole entry): T1 sequence (P18507 whole entry)
T4 sequence (P28472 whole entry): T1 sequence (P28472 whole entry)
T4 sequence (P47869 whole entry): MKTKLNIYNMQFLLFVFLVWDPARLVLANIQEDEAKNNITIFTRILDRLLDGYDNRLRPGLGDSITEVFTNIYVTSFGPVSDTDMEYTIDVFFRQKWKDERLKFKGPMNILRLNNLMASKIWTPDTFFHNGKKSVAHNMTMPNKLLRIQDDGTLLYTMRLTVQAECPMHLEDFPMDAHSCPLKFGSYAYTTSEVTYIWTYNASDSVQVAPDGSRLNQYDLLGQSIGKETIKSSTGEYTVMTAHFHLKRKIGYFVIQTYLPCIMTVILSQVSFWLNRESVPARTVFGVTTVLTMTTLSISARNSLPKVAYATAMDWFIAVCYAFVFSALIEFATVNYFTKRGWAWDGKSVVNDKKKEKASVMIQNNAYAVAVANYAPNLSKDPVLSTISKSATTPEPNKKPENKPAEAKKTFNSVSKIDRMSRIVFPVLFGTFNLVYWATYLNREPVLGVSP

[5] = biological target: T1, GABA-A receptor; alpha-1/beta-3/gamma-2; test: Inhibition of [3H]Ro-151788 binding to human GABA A receptor (alpha-1-beta-3-gamma-2) stably expressed in L(tk-) cells.; type: cell-based
[6] = biological target: T2, GABA-A receptor; alpha-5/beta-3/gamma-2; test: Displacement of [3H]Ro-151788 from human GABA-A receptor alpha-5-beta-3-gamma-2 subunits expressed in L(tk-) cells; type: cell-based; in short: as §1
[7] = biological target: GABA-A receptor; alpha-3/beta-3/gamma-2 (Homo sapiens) (UniProt P18507+P28472+P34903); test: Modulatory effect on coapplication with GABA at human Gamma-aminobutyric acid A receptor alpha-3-beta-3-gamma-2 in Xenopus oocytes.; type: cell-based; conditions: Oocyte
In short: (§2)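 Two-electrode voltage clamp of Xenopus oocytes transiently expressing human α1, α2 or α3 β3γ2S receptors. Test compound is co-applied with GABA at its EC20 (GABA range 4-30 µM). Result is the % change in GABA current, mean (SEM), n = 3-7, at the stated test compound concentration (µM).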

[8] = biological target: GABA-A receptor; alpha-2/beta-3/gamma-2 (Homo sapiens) (UniProt P18507+P28472+P47869); test: Modulatory effect on coapplication with GABA at human Gamma-aminobutyric acid A receptor alpha-2-beta-3-gamma-2 expressed inXenopus oocytes; type: cell-based; conditions: Oocyte; in short: as §2
[9] = biological target: GABA-A receptor; alpha-1/beta-3/gamma-2 (Homo sapiens) (UniProt P14867+P18507+P28472); test: Modulatory effect on coapplication with GABA at human Gamma-aminobutyric acid A receptor alpha-1-beta-3-gamma-2 in Xenopus oocyte.; in short: as §2
[10] = biological target: T4, GABA-A receptor; alpha-2/beta-3/gamma-2; test: Displacement of [3H]Ro-151788 from human GABA-A receptor alpha-2-beta-3-gamma-2 subunits expressed in L(tk-) cells; type: cell-based; in short: as §1

Compound	Ki [1] [nM]	Ki [2] [nM]	Ki [3] [nM]	Ki [4] [nM]	Ki [5] [nM]	Ki [6] [nM]	percent modulation of GABA EC20 response [7] [%]	percent modulation of GABA EC20 response [8] [%]	percent modulation of GABA EC20 response [9] [%]	Ki [10] [nM]
COC(=O)c1cc(-c2ccc(OC)cc2)c(-c2ccccc2)n(C)c1=O	625	393	210	340						
COc1ccc(-c2cc(-c3ccccc3)c(=O)n(C)c2-c2ccncc2)cc1		> 1000	24	130	83		63		45	
COc1ccc(-c2cc(-c3noc(C)n3)c(=O)n(C)c2-c2ccncc2)cc1			320	1100	260	1300	81		111	
COc1ccc(-c2cc(-c3ccsc3)c(=O)n(C)c2-c2ccncc2)cc1		450	12	51	39		18			
COC(=O)c1cc(-c2ccc(OC)cc2)c(-c2ccccn2)n(C)c1=O		> 667	510	> 667	> 3000					
COc1ccc(-c2cc(-c3nc(C)cs3)c(=O)n(C)c2-c2cccnc2)cc1		> 667	3.8	5	12.8		77		78	
COC(=O)c1cc(-c2ccc(OC)cc2)c(-c2cccnc2)n(C)c1=O	680	> 667	73	76						
COc1ccc(-c2cc(-c3ncc(C)s3)c(=O)n(C)c2-c2ccncc2)cc1		> 1000	250	380	330					
COC(=O)c1cc(-c2ccc(OC)cc2)c(-c2ccncc2)n(C)c1=O		390	79	320	1020		-25	8	3	

More lines, now with the values ahead:

Ki [1] [nM]	Ki [2] [nM]	Ki [3] [nM]	Ki [4] [nM]	Ki [5] [nM]	Ki [6] [nM]	percent modulation of GABA EC20 response [7] [%]	percent modulation of GABA EC20 response [8] [%]	percent modulation of GABA EC20 response [9] [%]	Ki [10] [nM]	Compound
	> 667	270	470	630						COC(=O)c1cc(-c2ccccc2)c(-c2ccc(N(C)C)cc2)n(C)c1=O
		6.2	37	45	> 1000	32	67	56		COc1ccc(-c2cc(-c3nccs3)c(=O)n(C)c2-c2ccncc2)cc1
		60	240	310		150	142	120		COc1ccc(-c2cc(-c3noc(C4CC4)n3)c(=O)n(C)c2-c2ccncc2)cc1
	> 667	25	42	90		138	97	117		COc1ccc(-c2cc(-c3nc(C)ns3)c(=O)n(C)c2-c2ccncc2)cc1
	> 667	> 30000	> 30000	> 30000						COc1ccc(-c2cc(C#N)c(OC)nc2-c2ccc(N(C)C)cc2)cc1
	> 1000	12	24	31		35		29		COc1ccc(-c2cc(-c3nc(C4CC4)cs3)c(=O)n(C)c2-c2ccncc2)cc1
		23		41	340				38	COc1ccc(-c2cc(-c3cc(C)cs3)c(=O)n(C)c2-c2ccncc2)cc1
24		6.7			270	-4		-23	20	Cc1csc(-c2cc(-c3ccncc3)c(-c3ccncc3)n(C)c2=O)n1
	380	3.5	8	13		41		57		Cc1csc(-c2cc(-c3ccc(F)cc3)c(-c3ccncc3)n(C)c2=O)n1
		270		520						COC(=O)c1cc(-c2ccccc2)c(-c2ccccc2)n(C)c1=O
